# Measurements: PMC3078945 (Clinical cancer research : an official journal of the …, 2011)
# Entries after “also recorded” stand apart in the source; their conditions may differ. Where two headings read alike, the source gives them in different places.
# Tests used:
# [1] = tested on: patients with advanced solid tumors; conditions: for Nausea/vomiting G3 (number of patients) / AST/ALT G2 (number of patients) / Fatigue G4 (number of patients) / Hyponatremia G2 (number of patients) / Hyponatremia G3 (number of patients) / Hyponatremia G4 (number of patients) / Lymphopenia G2 (number of patients) / Lymphopenia G3 (number of patients) / Lymphopenia G4 (number of patients) / Nausea/vomiting G2 (number of patients): cycle 1
# [2] = cited from earlier work
# advanced solid tumors = test: Antitumor activity; type: in vivo, human
# [3] = cited from earlier work; remark: listed apart in the source
# [4] = Safingol plasma pharmacokinetics in the phase I trial; type: in vivo, human; conditions: for dose dependence of safingol PK parameters (Cmax, AUC): safingol 60–930 mg/m^2
# Summary of the method: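 Safingol was an egg-phospholipid/dextrose/lactic acid emulsion diluted to 1 mg/ml in saline and infused IV over 60–120 min at 60–930 mg/m2. […] Assay was HPLC-MS/MS with non-compartmental analysis.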
# [5] = tested on: sphingosine-1-phophate (S1P) levels; test: Pharmacodynamics: plasma S1P levels after safingol; type: in vivo, human; conditions: for effect on S1P in plasma: across dose cohorts
# Summary of the method: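 Levels 1 h and 4 h after safingol were normalized to pre-treatment levels, with patients grouped by dose cohort. Values are cohort means with standard error.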
# [6] = biological target: sphingosine kinase 1 (SphK); conditions: cited from earlier work
# [7] = cohort 7 (safingol 600, cisplatin 60 mg/m^2), N=3
# [8] = cohort 8 (safingol 750, cisplatin 60 mg/m^2), N=6
# [9] = cohort 9 (safingol 930, cisplatin 60 mg/m^2), N=6
# [10] = cohort 10 (safingol 840, cisplatin 60 mg/m^2), N=6
# [11] = safingol + cisplatin, 6 patients
# [12] = safingol + cisplatin, 37 patients evaluable
# [13] = cohorts 8–10, safingol 750–930 mg/m^2
smiles,measurement,setting,value
"CCCCCCCCCCCCCCC[C@H](O)[C@@H](N)CO [Safingol, (2S,3S)-2-amino-1,3-octadecanediol]",Nausea/vomiting G3 (number of patients),"[1]; cohort 6 (safingol 480, cisplatin 60 mg/m^2), N=3",0
same,AST/ALT G2 (number of patients),[1]; [7],0
same,Fatigue G4 (number of patients),[1]; [7],0
same,Hyponatremia G2 (number of patients),[1]; [7],0
same,Hyponatremia G3 (number of patients),[1]; [7],0
same,Hyponatremia G4 (number of patients),[1]; [7],0
same,Lymphopenia G2 (number of patients),[1]; [7],0
same,Lymphopenia G3 (number of patients),[1]; [7],0
same,Lymphopenia G4 (number of patients),[1]; [7],0
same,Nausea/vomiting G2 (number of patients),[1]; [7],0
same,Nausea/vomiting G3 (number of patients),[1]; [7],0
same,AST/ALT G2 (number of patients),[1]; [8],1
same,Fatigue G4 (number of patients),[1]; [8],0
same,Hyponatremia G2 (number of patients),[1]; [8],0
same,Hyponatremia G3 (number of patients),[1]; [8],0
same,Hyponatremia G4 (number of patients),[1]; [8],0
same,Lymphopenia G2 (number of patients),[1]; [8],0
same,Lymphopenia G3 (number of patients),[1]; [8],0
same,Lymphopenia G4 (number of patients),[1]; [8],0
same,Nausea/vomiting G2 (number of patients),[1]; [8],0
same,Nausea/vomiting G3 (number of patients),[1]; [8],0
same,AST/ALT G2 (number of patients),[1]; [9],1
same,Fatigue G4 (number of patients),[1]; [9],0
same,Hyponatremia G2 (number of patients),[1]; [9],0
same,Hyponatremia G3 (number of patients),[1]; [9],1
same,Hyponatremia G4 (number of patients),[1]; [9],0
same,Lymphopenia G2 (number of patients),[1]; [9],0
same,Lymphopenia G3 (number of patients),[1]; [9],2
same,Lymphopenia G4 (number of patients),[1]; [9],0
same,Nausea/vomiting G2 (number of patients),[1]; [9],0
same,Nausea/vomiting G3 (number of patients),[1]; [9],0
same,AST/ALT G2 (number of patients),[1]; [10],0
same,Fatigue G4 (number of patients),[1]; [10],0
same,Hyponatremia G2 (number of patients),[1]; [10],0
same,Hyponatremia G3 (number of patients),[1]; [10],2
same,Hyponatremia G4 (number of patients),[1]; [10],0
same,Lymphopenia G2 (number of patients),[1]; [10],0
same,Lymphopenia G3 (number of patients),[1]; [10],0
same,Lymphopenia G4 (number of patients),[1]; [10],0
same,Nausea/vomiting G2 (number of patients),[1]; [10],1
same,Nausea/vomiting G3 (number of patients),[1]; [10],0
same,maximum administered dose,[1]; exceeded the MTD,930 mg/m^2
same,DLT from safingol (principal DLT),[1]; in combination with cisplatin,hepatic enzyme elevation
same,overall tolerability of the drug combination,[1]; in vivo,well tolerated with no major increase in toxicities over those of cisplatin alone
same,maximum tolerated dose (MTD),"[1]; safingol over 120 min with cisplatin 60 mg/m^2, every 3 weeks",840 mg/m^2
same,recommended phase 2 dose,"[1]; with cisplatin 60 mg/m^2, every 3 weeks",840 mg/m^2
same,pharmacokinetic interaction with doxorubicin,[2]; phase I study with doxorubicin,No significant pharmacokinetic interaction
same,Cmax,"[2]; read-out: mean Cmax, safingol 60 mg/m^2, study of safingol and doxorubicin",1.3 µM
same,duration of stable disease,advanced solid tumors; other patient with adrenal cortical cancer,7.2 m
same,average duration of stable disease,advanced solid tumors; [11],3.3 m
same,range of duration of stable disease,advanced solid tumors; [11],1.8 – 7.2 m
same,average duration of stable disease,"advanced solid tumors; safingol + cisplatin, 6 patients, listed as S",3.3 months
same,best response,advanced solid tumors; [12],stable disease
same,number of patients with stable disease,advanced solid tumors; [12],6
same,"effect on in vitro antitumor effect of doxorubicin, cisplatin and mitomycin C",[3],increases the in vitro antitumor effect
same,pharmacokinetic interaction of safingol with cisplatin (day 1 vs day 8),"[4]; cohorts 1–7, listed as S",no significant interaction
same,duration of safingol concentration over 20 µM,[4]; [13],< 1 h
same,time safingol levels of at least 5 µM persist after treatment,[4]; [13],at least 4 hours
same,AUC,"[4]; human, plasma, intravenous, Mean day 1 safingol AUC, safingol 600 – 930 mg/m^2",102 to 110 µM·h
same,Cmax,"[4]; human, plasma, intravenous, Mean day 1 safingol Cmax, safingol 600 – 930 mg/m^2",23.9 to 26.8 µM
same,increase in AUC per 100 mg/m^2 increase in safingol dose,[4]; on average,10 µM·h
same,increase in Cmax per 100 mg/m^2 increase in safingol dose,[4]; on average,3 µM
same,"dose dependence of safingol PK parameters (Cmax, AUC)",[4],increased in a linear and dose-proportional manner; also recorded: increased linearly with dose
same,"dose dependence of safingol PK parameters (Cmax, AUC)",[4]; listed as S,linear throughout the dose range
same,effect on S1P in plasma,[5],dose-dependent decreases; also recorded: significant decreases
same,effect on S1P in plasma,[5]; listed as S,dose-dependent reduction
same,time dependence of S1P levels,"[5]; safingol 930 mg/m^2, p = 0.001",lower 4 hours post-treatment than at 1 hour post-treatment
same,decrease of S1P levels relative to pre-treatment,"[5]; safingol doses of over 750 mg/m^2, p < 0.001",about half
same,Ki,[6]; SphK,5 µM
same,Ki,[6]; competitive inhibitor of SphK,~5 µM
